This note sets out measurements from ChEMBL document CHEMBL4428077, “Synthesis and Biological Evaluation of N-((1-(4-(Sulfonyl)piperazin-1-yl)cycloalkyl)methyl)benzamide Inhibitors of Glycine Transporter-1” (J Med Chem, 2016).

The nature of data set [1]: Drug level in Sprague-Dawley rat plasma at 30 mg/kg, po measured 2 hrs post dose by LC-MS/MS analysis. The format is ADME, organism-based. In short, it runs like this: (§1)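 Drug-naive Sprague−Dawley rats (n = 4−5/group) were dosed orally once in 5% Solutol plus 20% Captisol in 25 mM PBS, pH 2, and euthanized 2 h later by CO₂. CSF was drawn from the cisterna magna. Drug was measured in CSF, brain and plasma; data as mean ± SEM.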

In data set [2] the test system is Rattus norvegicus. In words: In vivo inhibition of glycine transporter-1 in Sprague-Dawley rat assessed as CSF glycine level at 1 mg/kg, po qd for 5 days measured 2 hrs post last dose by LC-MS/MS analysis relative to control. The format is functional. Further details: scale not given: the % may be the effect or the level left. In short, it runs like this:
(§2)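 Drug-naive Sprague-Dawley rats, n = 5 per group, dosed orally once daily for 5 days with vehicle or 1.6, 4.8 or 16.1 μmol/kg. Vehicle was 5% Solutol / 20% Captisol in 25 mM PBS, pH 2. Killed 2 h or 48 h after the last dose. CSF glycine was expressed as % of vehicle control (vehicle 2 h post last dose), mean ± SEM. Two-way ANOVA with Tukey test.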

In data set [3] the test system is Rattus norvegicus. In words: In vivo inhibition of glycine transporter-1 in Sprague-Dawley rat assessed as CSF glycine level at 10 mg/kg, po qd for 5 days measured 2 hrs post last dose by LC-MS/MS analysis relative to control. The class given is functional. Set-up: scale not given: the % may be the effect or the level left. In short, it runs like this: as §2
Data set [4] in a line: Toxicity in Sprague-Dawley rat assessed as gross behavioral abnormality at 1 to 10 mg/kg, po qd for 5 days. The format is organism-based. The note with it: in vivo, 120 h. In short, it runs like this:
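Drug-naive Sprague–Dawley rats (n = 5/group) were dosed orally once daily for 5 days at 1.6, 4.8 or 16.1 μmol/kg in 5% Solutol/20% Captisol in 25 mM PBS, pH 2.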

The nature of data set [5]: Drug level in Sprague-Dawley rat brain at 100 mg/kg, po measured 2 hrs post dose by LC-MS/MS analysis. The format is ADME, organism-based. Conditions: read-out: Drug uptake. In short, it runs like this:
as §1

Data set [6] can be described thus: Drug level in Sprague-Dawley rat plasma at 3 mg/kg, po qd for 5 days measured 2 hrs post last dose by LC-MS/MS analysis. The format is ADME, organism-based. In short, it runs like this: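 Drug-naive Sprague−Dawley rats (n = 5/group) were dosed orally once daily for 5 days in 5% Solutol plus 20% Captisol in 25 mM PBS, pH 2, and sacrificed 2 h after the last dose. Drug was measured in CSF, brain and plasma; mean ± SEM.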

Data set [7] relates to Rattus norvegicus. In words: In vivo inhibition of glycine transporter-1 in Sprague-Dawley rat assessed as increase in CSF glycine level at 1 to 10 mg/kg, po qd for 5 days. The class given is functional, organism-based. In short, it runs like this:
as §2

A short description of data set [8]: Volume of distribution at steady state in cynomolgus monkey at 1 mg/kg, iv or 5 mg/kg, po measured up to 12 or 24 hrs post dose by LC-MS/MS analysis. The class given is ADME, organism-based, Macaca fascicularis. Conditions: in vivo, read-out: Vdss. In short, it runs like this:
(§3)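 Three female cynomolgus monkeys per group, single dose: IV 1.5 μmol/kg in 5% DMSO/10% Solutol in saline, pH 6.5 (2 mL/kg), or PO 7.8 μmol/kg in 5% Solutol in 20% Captisol, 25 mM PBS, pH 2 (5 mL/kg). Parameters come from plasma concentration–time data; mean ± SD.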

A short description of data set [9]: Drug level in cynomolgus monkey CSF at 10 mg/kg, po measured at 0.5 hr post dose by LC-MS/MS analysis. The format is ADME, organism-based, Macaca fascicularis, Cerebrospinal fluid. The note with it: read-out: Drug uptake. In short, it runs like this:
(§4)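 Cynomolgus monkeys (n = 3/group) fitted with subcutaneous CSF ports were dosed orally at 0.4−15.7 μmol/kg in 5% Solutol plus 20% Captisol in 25 mM PBS, pH 2. CSF (about 0.30 mL) and blood were sampled predose and at 0.5, 1, 2, 3, 4, 8, 12 and 24 h. Quantitation limit 1.0 ng/mL; mean ± SD.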

Data set [10] in a line: Drug level in cynomolgus monkey plasma at 3 mg/kg, po measured at 3 hrs post dose by LC-MS/MS analysis. The class given is ADME, organism-based, Macaca fascicularis.
Data set [11] is described as follows: Apparent terminal half life in cynomolgus monkey plasma at 1 mg/kg, iv or 5 mg/kg, po by LC-MS/MS analysis. The note with it: read-out: betat1/2(app) (converted). The format is ADME, organism-based, Macaca fascicularis. In short, it runs like this: (§5)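 Single-dose PK in female cynomolgus monkeys, n = 3 per group: 1.5 μmol/kg IV in 5% DMSO/10% Solutol in saline, pH 6.5 (2 mL/kg), or 7.8 μmol/kg PO in 5% Solutol in 20% Captisol, 25 mM PBS, pH 2 (5 mL/kg). Plasma parameters reported as mean ± SD.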

Data set [12] can be described thus: Cmax in cynomolgus monkey plasma at 5 mg/kg, po by LC-MS/MS analysis. The format is ADME, organism-based, Macaca fascicularis. Further details: dose 5 mg/kg, route oral. In short, it runs like this:
as §5

A short description of data set [13]: Drug level in cynomolgus monkey plasma at 3 mg/kg, po measured at 24 hrs post dose by LC-MS/MS analysis. The format is ADME, organism-based, Macaca fascicularis.
Data set [14] is described as follows: Ratio of drug level in CSF to unbound plasma concentration in Sprague-Dawley rat at 3 to 10 mg/kg, po measured 2 hrs post dose by LC-MS/MS analysis. Conditions: in vivo. The class given is ADME, organism-based. In short, it runs like this:
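Drug-naive male Sprague–Dawley rats (n = 4–5/group) were dosed orally in 5% Solutol/10% Captisol in 25 mM PBS, pH 2, and euthanized by CO2 2 h post-dose. CSF (50–100 μL) was taken from the cisterna magna, and brain and plasma were collected; drug was measured in each matrix. Quantitation limit 1.0 ng/mL.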

The nature of data set [15]: Drug level in cynomolgus monkey plasma at 10 mg/kg, po measured at 4 hrs post dose by LC-MS/MS analysis. The class given is ADME, organism-based, Macaca fascicularis.
Data set [16] can be described thus: Protein binding in human plasma. The note with it: read-out: PPB (converted). The class given is ADME, cell-free.
A short description of data set [17]: Drug level in cynomolgus monkey CSF at 10 mg/kg, po measured at 2 hrs post dose by LC-MS/MS analysis. Conditions: read-out: Drug uptake. The class given is ADME, organism-based, Macaca fascicularis, Cerebrospinal fluid. In short, it runs like this:
as §4

Data set [18] is described as follows: Total clearance in cynomolgus monkey at 1 mg/kg, iv or 5 mg/kg, po measured up to 12 or 24 hrs post dose by LC-MS/MS analysis. The note with it: in vivo. The format is ADME, organism-based, Macaca fascicularis. In short, it runs like this: as §3
Data set [19] in a line: Drug level in po dosed Sprague-Dawley rat brain measured 2 hrs post dose by LC-MS/MS analysis. The class given is ADME, organism-based. The note with it: in vivo.
Data set [20] is described as follows: AUClast in cynomolgus monkey plasma at 1 mg/kg, iv or 5 mg/kg, po measured up to 12 or 24 hrs post dose by LC-MS/MS analysis. The class given is ADME, organism-based, Macaca fascicularis. In short, it runs like this: as §5
Data set [21] can be described thus: Drug level in po dosed Sprague-Dawley rat CSF measured 2 hrs post dose by LC-MS/MS analysis. The format is ADME, organism-based, Cerebrospinal fluid. The note with it: in vivo.
Data set [22] is described as follows: Drug level in cynomolgus monkey plasma at 3 mg/kg, po measured at 2 hrs post dose by LC-MS/MS analysis. The class given is ADME, organism-based, Macaca fascicularis.
Data set [23] can be described thus: Drug level in cynomolgus monkey CSF at 0.3 to 3 mg/kg, po measured up to 24 hrs post dose by LC-MS/MS analysis. The class given is ADME, organism-based, Macaca fascicularis, Cerebrospinal fluid. Conditions: in vivo, BLD = below limit of detection. In short, it runs like this: as §4
Data set [24] has as its target Voltage-gated inwardly rectifying potassium channel KCNH2 (Homo sapiens, UniProt Q12809). In words: Inhibition of human ERG channel expressed in HEK293 cells by patch clamp assay. The class given is cell-based. In short, it runs like this: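 PatchXpress patch-clamp on HEK293 cells stably expressing hERG. Five-point concentration-response, n = 3.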
Background: In patch-clamp work, channel activity is measured electrically.

What is called Cmax is the highest concentration seen after dosing. The AUC(0-t) is exposure summed from dosing to a finite time, without extrapolation to infinity. Broadly, the IC50 is the concentration that gives 50% inhibition.

Active and inactive are the calls of the source. The calls are words filed in the database; no cut-off is given here.

Voltage-gated inwardly rectifying potassium channel KCNH2, sequence (Q12809 whole entry): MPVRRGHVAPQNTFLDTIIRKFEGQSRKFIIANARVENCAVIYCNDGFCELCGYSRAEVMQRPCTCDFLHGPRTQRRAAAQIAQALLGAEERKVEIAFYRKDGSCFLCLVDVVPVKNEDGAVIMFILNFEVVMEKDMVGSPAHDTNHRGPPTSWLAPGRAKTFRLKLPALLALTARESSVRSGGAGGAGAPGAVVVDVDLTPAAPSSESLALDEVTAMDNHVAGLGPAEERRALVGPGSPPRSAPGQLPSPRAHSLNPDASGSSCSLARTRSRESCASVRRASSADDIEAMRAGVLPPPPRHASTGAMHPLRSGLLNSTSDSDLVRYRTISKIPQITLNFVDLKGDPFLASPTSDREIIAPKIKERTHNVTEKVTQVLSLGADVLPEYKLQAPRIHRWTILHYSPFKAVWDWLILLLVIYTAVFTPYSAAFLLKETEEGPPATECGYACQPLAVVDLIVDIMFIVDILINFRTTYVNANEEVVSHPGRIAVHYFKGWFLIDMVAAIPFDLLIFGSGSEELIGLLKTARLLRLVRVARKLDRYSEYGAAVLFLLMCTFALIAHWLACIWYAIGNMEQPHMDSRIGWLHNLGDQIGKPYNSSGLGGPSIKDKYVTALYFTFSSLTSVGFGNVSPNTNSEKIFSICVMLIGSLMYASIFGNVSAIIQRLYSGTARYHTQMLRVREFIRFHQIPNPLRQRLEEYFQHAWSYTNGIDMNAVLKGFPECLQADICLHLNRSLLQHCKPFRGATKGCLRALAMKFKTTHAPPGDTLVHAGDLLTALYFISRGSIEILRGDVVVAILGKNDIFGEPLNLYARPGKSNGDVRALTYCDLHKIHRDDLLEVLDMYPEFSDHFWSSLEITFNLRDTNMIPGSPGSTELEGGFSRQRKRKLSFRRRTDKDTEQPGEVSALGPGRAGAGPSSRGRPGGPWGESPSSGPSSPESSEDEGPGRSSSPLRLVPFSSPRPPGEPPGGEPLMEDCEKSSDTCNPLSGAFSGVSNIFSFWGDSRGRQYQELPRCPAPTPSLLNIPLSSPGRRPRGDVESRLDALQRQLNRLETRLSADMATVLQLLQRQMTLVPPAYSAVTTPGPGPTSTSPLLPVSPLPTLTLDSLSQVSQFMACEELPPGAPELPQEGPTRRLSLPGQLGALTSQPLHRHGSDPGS

`Cl.Cn1cc(S(=O)(=O)N2CCN(C3(CNC(=O)c4ccc(C(F)(F)F)cc4Cl)CCC(F)(F)CC3)CC2)nn1`: the concentration at 2 h in [1] came out at 490 nM; in [5] it was 46.3 nM; in [6], 122 nM. The Activity in data set [2] is 188%; in [3] it was 315%; in data set [4] it was “Non-Toxic”. Further, the inhibition result in [7] was “Active”.
For `CC(NC(=O)c1ccc(C(F)(F)F)cc1Cl)C1(N2CCN(S(=O)(=O)c3cn(C)nn3)CC2)CCC(F)(F)CC1.Cl` (single isomer, unassigned; (+)), the Vd in data set [8] stood at 1.93 L/kg. In data set [9], the concentration at 0.5 h worked out at 1.8 ng/mL. Further, the concentration at 3 h in [10] came out at 5.7 ng/mL. The half-life in [11] is 6.27 h. This compound also came in with a Cmax in [12] of 105 ng/mL. In data set [13], the concentration at 24 h was < 1 ng/mL. The Ratio in data set [14] is listed as > 0.1. In [15], the concentration at 4 h worked out at 224 ng/mL. Moreover, in data set [16], the fraction unbound was 0.12. In addition, the concentration at 2 h stood at 11.3 ng/mL in data set [17] and 3.6 ng/mL in data set [22]. Moreover, the clearance in data set [18] is 24.9 mL/min/kg. Further, the Drug uptake entry in [19] was “Dose-dependent effect”; in data set [21], “Dose-dependent effect”; in [23], “Bld”. Further, the area under the curve AUC(0-t) at 24 h in data set [20] was 690 ng·h/mL. This compound also showed an IC50 in data set [24] of 20.2 µM.
